According to ChEMBL document CHEMBL4513216, “Probing the Open Global Health Chemical Diversity Library for Multistage-Active Starting Points for Next-Generation Antimalarials” (ACS Infect Dis, 2020):

test: Toxicity liver stage against HepG2, at 10uM; format: cell-based; parameters: test concentration 10 uM, cell line HepG2-A16-CD81EGFP; settings: human, HepG2-A16-CD81EGFP cells; read-out: INHIBITION
How it was run: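 Uninfected HepG2-A16-CD81EGFP cells, 3 × 10^3 per well, 1536-well, plated on prespotted compound at 10 μM final, parasite-free screening media added to match infected plates; puromycin 10 μM positive, DMSO 0.5% negative; run in parallel with 48 h PbLuc assay at 37 °C, 5% CO2; viability by CellTiter-Glo luminescence, normalized to controls.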

SMILES | cytotoxicity at 10 µM
COc1ccc2c(ccn2CCC(=O)O)c1 | 15.4%
CCN1C(=O)CC(N(C)Cc2nc3ccccc3c(=O)[nH]2)C1=O (stereo not drawn) | 2.06%
CN1C[C@H]2CN(C(=O)c3ccc4c(c3)OCO4)CCN2C1=O | -0.434%
COc1ccccc1N1CCN(C(=O)CCn2ccc(C)n2)CC1 | -3.24%
Cc1ccc(NC(=O)c2ccc(=O)n(CC(=O)NC3CCCC3)n2)cc1 | -3.63%
O=C(NCC1CC1)c1cc(Br)cnc1N1CCCCC1 | 3.1%
CC(C)C1Nc2ccccc2C(=O)N1CC(=O)Nc1nc2c(s1)CCC2 (stereo not drawn) | 2.31%
Cc1nnc(NC(=O)CCc2c(C)nn3cnnc3c2C)s1 | -1.7%
O=C(NCC1(CO)CC1)c1ccccc1F | 9.99%
COc1ccc(S(=O)(=O)NCCC(O)c2cccs2)c(C)c1 (stereo not drawn) | -1.13%
CCSc1ccccc1C(=O)NCCn1nc(-n2cncn2)ccc1=O | -5.65%
Cc1ccc(C(=O)N2CCc3ncc(Cn4cccn4)n3CC2)o1 | 2.31%
COc1ccc(CNC(=O)c2cc3c(nc2O)CCC(C)C3)cc1 (stereo not drawn) | -6.1%
CN1CCN(C(=O)Cn2nc(C(F)(F)F)c(Br)c2C2CC2)CC1 | -8.5%
CCn1nccc1CNC(=O)C1CCCCC1 | -0.488%
CCc1nc(Nc2cccc(C(=O)NC)c2)c2c(n1)c(C)nn2CC | 1.41%
Oc1ccc(Cl)cc1CNCc1ccccc1C(F)(F)F | 2.67%
COc1cc(CC2CC(C(N)=O)=NO2)cc2c1OCO2 (stereo not drawn) | 5.32%
Cc1nn(C)c2cnn(C(C)C(=O)NCc3cccnc3)c12 (stereo not drawn) | 9.77%
c1cncc(CN2CCCCC2c2ccc(Nc3cnccn3)nc2)c1 (stereo not drawn) | 4.41%
COCCC(=O)N1C[C@@H](O)[C@H](N2CCN(c3ccccc3)CC2)C1 | 0.046%
CN1CCN(CC2(O)CCN(C(=O)CCc3ccccc3F)C2)CC1 (stereo not drawn) | -2%
COc1ccc2c(c1)c(-c1nc(N(C)C)ncc1CN)cn2C | 7.43%

SMILES | cytotoxicity at 10 µM
Cc1nnc(C2CCN(c3ccccc3)CC2)o1 | 8.84%
CN1CCC(c2cccc(C(=O)N(C)C)n2)CC1 | 4.53%
CCC(=O)N1CCC(Cc2cnc(Nc3cnccn3)cn2)CC1 | -2.19%
COc1cc2cc3c(nc2cc1OC)OCCN(Cc1ccco1)C3 | -0.116%
Cc1csc(Nc2cc(C3CCCCN3C)nc(C)n2)n1 (stereo not drawn) | 4.73%
COc1ccc2c(O)c(NC(=O)NCC3CC3)cnc2c1 | -0.799%
CC(C)NC(=O)CCNC(=O)c1c(Br)c2ccccc2n1C | 8.59%
COCCN(CCOC)C(=O)c1sc(C)nc1C | 2.16%
CCOc1ccccc1C(=O)Nc1cccc(C[S+](C)[O-])c1C (stereo not drawn) | -4.35%
CC(=O)Nc1ccc(SCC(O)COCc2ccccc2)cc1 (stereo not drawn) | 1.87%
Cc1nc2cc(=O)[nH]n2c(C)c1CC(=O)NC(C)C | 11.3%
CC(=O)N1CCCC(c2nc(-c3ccccc3)c[nH]2)C1 (stereo not drawn) | 6.48%
CCN1CC(COC(=O)c2cccc(Br)c2)CC1=O (stereo not drawn) | 4.91%
CNS(=O)(=O)CC(=O)NC(c1cc(C)sc1C)C(C)C (stereo not drawn) | 0.918%
CCc1nc(CCNc2ncccc2S(N)(=O)=O)sc1C | -3.23%
Cn1cc(CC2CC(=O)N(Cc3ccc(OC(F)F)cc3)C2=O)cn1 (stereo not drawn) | 6.6%
CCOc1ccc(NCC(=O)NCC(=O)N2CCCC2)c(C(F)(F)F)c1 | -12.8%
OCc1cc2ccccc2nc1N1CCCC1 | -8.82%
O=C(NCCCn1nc2ccccn2c1=O)NC(C1CC1)C1CC1 | 2.74%
O=C(NCc1cccnc1)NCC(O)c1ccccc1C(F)(F)F (stereo not drawn) | 1.5%
Cc1ccc(C2CN(Cc3cnc(-c4cccnc4)s3)CCO2)o1 (stereo not drawn) | -10.9%
CCC(O)CN(CC(=O)Nc1cc(C)no1)c1ccccc1 (stereo not drawn) | -2.59%
CC(=O)Nc1ccc(C(=O)N2CCOc3nc(C)ccc32)cc1 | 2.81%

SMILES | cytotoxicity at 10 µM
O=C(c1ccncc1F)N1CCCC1c1nc(-c2ccccc2)n[nH]1 (stereo not drawn) | 1.34%
NC(=O)NC(=O)CCn1ccc(-c2ccc(F)cc2)n1 | 4.19%
Cc1nnc(SC2CCN(c3sccc3C#N)C2=O)s1 (stereo not drawn) | -7.22%
CC(O)CN1CCC(CN(C)CC(=O)NC(C)C)CC1 (stereo not drawn) | -2.32%
COc1ccc(CCCN(C)C(=O)c2cc(Cl)c[nH]2)cc1OC | -1.24%
O=C1CCCN1CC1CCCCN1C(=O)Nc1cccc(F)c1 (stereo not drawn) | -1.8%
CC(C)N(CC(N)=O)Cc1cccc(Br)c1 | -6.93%
CN1CCOC(C(=O)N2CCOC3(CCCC3)C2)C1 (stereo not drawn) | 7.28%
CCCC(NC(=O)c1cc(C)ccc1C)c1nnn[nH]1 (stereo not drawn) | -9.11%
CCC(CNC(=O)c1ccc(Br)o1)N1CCc2ccccc2C1 (stereo not drawn) | -20.5%
O=C(NCc1cccc(F)c1)N1CCc2ncnc(NC3CC3)c2CC1 | -105%
CS(=O)(=O)N1CCO[C@@H]2CN(C(=O)Cc3cccs3)CC[C@@H]2C1 | -108%
Cc1nc(N2CCOCC2)nc2c1CN(CC(=O)N(C)C)CC2 | -101%
CS(=O)(=O)N1CCC(N2CCCC2c2ccccn2)CC1 (stereo not drawn) | -7.65%
O=C(NCC1CCCO1)c1cc(COc2ccccc2F)[nH]n1 (stereo not drawn) | 10.8%
CCOCCCNC(=O)C1CCC(=O)N(CCc2ccc(Cl)cc2)C1 (stereo not drawn) | -0.591%
CCOC(=O)CCNC(=O)N1CCCC(CNC(=O)c2cccs2)C1 (stereo not drawn) | 0.712%
Cc1ccc(C(C(=O)NCCc2nc(C)cc(=O)[nH]2)N(C)C)cc1 (stereo not drawn) | 1.92%
Cc1cc(NCc2nnc3n2CCCCC3)n2nc(C)c(C)c2n1 | 5.66%
Cc1nonc1N1CCN(Cc2nc(CC3CC3)no2)CC1 | 9.34%
CCNc1ncc(C(=O)N(C)Cc2nc3ccccc3n2C)cn1 | 6.09%
CCn1cc(SCC(=O)N2CCCC(O)(CO)C2)c2ccccc21 (stereo not drawn) | 6.37%
CC(C)(O)CCc1ccc(C(=O)N2CCN(CCS(C)(=O)=O)CC2)cc1 | -0.686%

SMILES | cytotoxicity at 10 µM
CCN(CC)CCNCc1cc(O)c2cc(C)ccc2n1 | 0.749%
CSCC(=O)N1CCc2c(cnc(C)c2-c2noc(-c3cscn3)n2)C1 | 0.86%
CCCc1cc(NC2CCN(Cc3ccccn3)CC2)n2nccc2n1 | -3.91%
CCc1ccc(CN2CCN(C(=O)C(C)C)[C@@H]3CS(=O)(=O)C[C@@H]32)cc1 | 2.11%
O=C1CCCN1CCC1CCN(C2CCC3(CCNCC3)CC2)CC1 | 10.9%
c1cncc(Cc2nnc3n2CCN(CC2CCCNC2)CC3)c1 (stereo not drawn) | 2.1%
Cc1nn(C)c(C)c1C(C(=O)O)N1CCc2ccccc2C1 (stereo not drawn) | -0.492%
CCc1cn[nH]c1C1CCN(C(=O)c2cc(C#N)c(=O)[nH]c2C)CC1 | 2.39%
CC(C)=Cc1c(-c2ccccc2)ncn1CCN(C)S(C)(=O)=O | -0.334%
Cc1c[nH]c(CN(C)C(C(=O)O)c2c(F)cccc2Cl)n1 (stereo not drawn) | -41.7%
Cc1cnc(N2CCN(C)CC2)nc1-c1ccnn1C | 6.3%
Cn1ccnc1CN1CCCC(CO)(CCc2ccccc2)C1 (stereo not drawn) | -3.36%
Cn1ncc2c(NCC(=O)N3CCNCC3)nc(C(C)(C)C)nc21 | -10.6%
Cc1cccc(N2CCC3(CCCN3Cc3cnn(C)c3C)CC2)n1 | -2.35%
CCOc1ncccc1C(=O)N1CCCC(c2nccn2CCOC)C1 (stereo not drawn) | -9.12%
CC(C)CN1CCCn2nc(CNC(=O)CCN)cc2C1 | -20.5%
O=C1OC2(CCNCC2)CN1CC(=O)N1CCCC1c1ccco1 (stereo not drawn) | -14.6%
Cc1nc(CN2CCC(N(C)Cc3nnc(C4CC4)n3C)C2)oc1C (stereo not drawn) | -16.1%
CCN1CCN(Cc2nc(CC(C)C)no2)CC1 | -23%
Cc1cc(C)c2c(c1)C(NCc1c(C)nn(C)c1N(C)C)CCO2 (stereo not drawn) | -4.07%
Cc1nc(CSCCC(=O)NCc2ccc(-n3cncn3)nc2)cs1 | -27.2%
Cc1cc(C2CCCN(CCCS(N)(=O)=O)C2)n[nH]1 (stereo not drawn) | -20.1%
CN(Cc1cccnc1)C(=O)NC1CCN(Cc2ccccn2)CC1 | -18.2%

SMILES | cytotoxicity at 10 µM
Cc1ccc(NC2CCN(C(=O)c3cccnc3O)CC2)nn1 | -27.6%
CN1CCCN(C(=O)NCCNc2ncccn2)CC1 | -16.7%
c1coc(-c2nc(CN3CCCC(Cn4cncn4)C3)cs2)c1 (stereo not drawn) | -12%
Cc1nc(-c2ccccc2)n(CC(=O)NC(C)(C)C)n1 | -16%
Cc1ccc(N2CCCC(NCc3cccc4c3OCO4)C2)nn1 (stereo not drawn) | -16.4%
CCNc1cc2c(nn1)CCN(C(=O)Cc1noc3ccccc13)C2 | -7.42%
CCc1ccc(S(=O)(=O)Nc2cc(C(=O)O)c(F)cc2F)s1 | -7.44%
Cc1cc(C)cc(NC(=O)CN2CCCC(n3cncn3)C2)c1 (stereo not drawn) | -9.93%
Cc1nnc2n1CCN(Cc1csc(CC(=O)N(C)C)n1)C2 | -7.08%
Cc1cccc(C(=O)N2C[C@@H]3OCCN(c4ncccn4)[C@@H]3C2)n1 | 0.523%
CN(C)CCOCc1nnc2n1CCN(Cc1ccco1)CC2 | 2.19%
COCCN1CCC2(CC1)CC(c1cccnc1)CO2 (stereo not drawn) | -3.21%
c1cncc(OCc2nnn3c2CN(Cc2ccsc2)CCC3)c1 | -4.34%
O=C(Cc1ccsc1)N1C[C@@H]2CN(Cc3ccoc3)CCO[C@@H]2C1 | -1.73%
COc1ccc(CN2Cc3nnn(C)c3C(COCCN(C)C)C2)cc1 (stereo not drawn) | 5.26%
Cc1noc(C)c1CN1C[C@@H]2CCCO[C@@H]2[C@H](Nc2ccccn2)C1 | 5.44%
CC[C@@H]1N(Cc2nccs2)CCC[C@]12CCC(=O)N2CCOC | 2.49%
COCCN1C(=O)C[C@H]2[C@H]1CCN2Cc1ccc(OC)cc1 | 1.47%
CC1N(c2cnn(C)c2)C(=O)COC12CCN(Cc1ccco1)CC2 (stereo not drawn) | 1.2%
O=C(C1CCC1)N1C2CCC(O)(CC2)C1CN1CCOCC1 (stereo not drawn) | -1.63%
C=c1ncsc1=C1NN=C(C2CCCN2C(=O)CCn2cccn2)O1 (stereo not drawn) | 2.29%
